Assay results from ChEMBL document CHEMBL1955834, “Disparate SAR data of griseofulvin analogues for the dermatophytes Trichophyton mentagrophytes, T. rubrum, and MDA-MB-231 cancer cells” (J Med Chem, 2012).
The source made the active and inactive calls. The calls are words filed in the database; no cut-off is given here.

Columns and labels:
[1] = system: Trichophyton mentagrophytes; test: Antifungal activity against Trichophyton mentagrophytes IBT 2724 after 7 days by micro broth dilution method; format: functional, organism-based; conditions: IBT 2724, 168 h
How it was run: (§1)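 T. mentagrophytes IBT2724 was tested by broth microdilution using an 8-fold dilution series of 10 concentrations from 50 μM down to 0.4 μM, with 1% DMSO. The inoculum was prepared per CLSI M38-A2, adjusted to OD530 0.90–1.5 and diluted 50-fold in RPMI/MOPS at pH 7.00. Plates ran 7 days at 37 °C with an OD read-out. IC50 came from a variable-slope sigmoidal fit.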

SCC114 = test: Cytotoxicity against human SCC114 cells by phenotype-based spindle multipolarity assay; format: functional, cell-based
MDA-MB-231 [2] = test: Cytotoxicity against human MDA-MB-231 cells assessed as cell viability after 48 hrs by MTT assay; format: functional, cell-based; conditions: MDA-MB-231, 48 h
How it was run: (§2)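 MDA-MB-231 cells were grown in L-15 with 10% FCS at 37 °C and seeded at (2-3) × 10^4 per well. Exposure was 24 and/or 48 h, then MTT for at least 4 h, with absorbance read at 570/630 nm. Each condition had at least 3 replicates, reported as mean ± SD of a representative experiment repeated at least three times.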

Trichophyton rubrum [3] = test: Antifungal activity against Trichophyton rubrum IBT 29284 at 50 uM after 7 days by micro broth dilution method; format: functional; conditions: for inhibition at 50 µM: IBT 29284, 168 h
How it was run: (§3)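 T. rubrum IBT29284 was tested by broth microdilution using a 4-fold dilution series of 10 concentrations from 50 μM down to 0.2 μM, with 1% DMSO. The inoculum followed CLSI M38-A2, set to OD530 0.90–1.5 and diluted 50-fold in RPMI/MOPS at pH 7.00. Incubation was 7 days at 37 °C, read by OD. IC50 came from a variable-slope sigmoidal fit.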

Trichophyton rubrum [4] = test: Antifungal activity against Trichophyton rubrum IBT 29284 after 7 days by micro broth dilution method; format: functional, organism-based; conditions: IBT 29284, 168 h; how it was run: as §3
[5] = system: Trichophyton mentagrophytes; test: Antifungal activity against Trichophyton mentagrophytes IBT 2724 at 50 uM after 7 days by micro broth dilution method; format: functional; conditions: for inhibition at 50 µM: IBT 2724, 168 h; how it was run: as §1
MDA-MB-231 [6] = test: Cytotoxicity against human MDA-MB-231 cells assessed as cell viability at 50 uM after 48 hrs by MTT assay; format: functional; conditions: for inhibition at 50 µM: MDA-MB-231, 48 h; how it was run: as §2

Structure (SMILES) | IC50 [1] [nM] | IC50 (MDA-MB-231 [2]) [µM] | inhibition (Trichophyton rubrum [3]) | IC50 (Trichophyton rubrum [4]) [nM] | further results
COC1=CC(=O)C[C@@H](C)[C@]12Oc1c(Cl)c(OC)cc(OCc3ccccc3)c1C2=O | 250 | 20 | inactive |  | inhibition (SCC114): inactive
COc1cc(OC)c2c(c1Cl)O[C@]1(C2=O)C(Oc2ccccc2)=CC(=O)C[C@H]1C | 1600 | 7.2 |  | 6100 | 
COc1cc(OC)c2c(c1Cl)O[C@]1(C2=O)C(OCc2cccc3ccccc23)=CC(=O)C[C@H]1C | 250 | 13 |  | 2600 | 
COc1cc(OC)c2c(c1Cl)O[C@@]1(C(=O)C=C(OC3CCCC3)C[C@H]1C)C2=O |  | 27 | inactive |  | inhibition (SCC114): inactive; inhibition at 50 µM [5]: < 50%
CCCOC1=C(I)C(=O)C[C@@H](C)[C@]12Oc1c(Cl)c(OC)cc(OC)c1C2=O | 230 | 8 |  | 1600 | 
COc1cc(OC)c2c(c1Cl)O[C@]1(C2=O)C(OCc2ccc(C)cc2)=CC(=O)C[C@H]1C | 240 | 1.8 |  | 1000 | 
COC1=C(I)C(=O)C[C@@H](C)[C@]12Oc1c(Cl)c(OC)cc(OC)c1C2=O |  | 22 | inactive |  | inhibition at 50 µM [5]: < 50%
COc1cc(OC)c2c(c1Cl)O[C@]1(C2=O)C(OCc2cccnc2)=CC(=O)C[C@H]1C | 350 | 10 |  |  | inhibition at 50 µM (Trichophyton rubrum [3]): < 50%
COC1=CC(=O)C[C@@H](C)[C@]12Oc1c(Cl)c(OC)c(N)c(OC)c1C2=O |  |  | inactive |  | inhibition [5]: inactive; inhibition (MDA-MB-231 [6]): inactive
COc1cc(OC)c2c(c1Cl)O[C@]1(C2=O)C(OCc2ccncc2)=CC(=O)C[C@H]1C |  | 19 |  |  | inhibition at 50 µM [5]: < 50%; inhibition at 50 µM (Trichophyton rubrum [3]): < 50%
COc1ccccc1COC1=CC(=O)C[C@@H](C)[C@]12Oc1c(Cl)c(OC)cc(OC)c1C2=O | 700 | 11 |  |  | inhibition at 50 µM (Trichophyton rubrum [3]): < 50%
COC1=CC(=O)C[C@@H](C)[C@]12Oc1c(Cl)c(OC)cc(OCc3cccc4ccccc34)c1C2=O |  | 17 | inactive |  | inhibition [5]: inactive
COc1cc(OC)c2c(c1Cl)O[C@]1(C2=O)C(OCc2ccc(-c3ccccc3)cc2)=CC(=O)C[C@H]1C |  | 5.8 | inactive |  | inhibition [5]: inactive
CCOc1cc(OC)c(Cl)c2c1C(=O)[C@@]1(O2)C(OC)=CC(=O)C[C@H]1C | 290 |  |  | 2000 | inhibition (MDA-MB-231 [6]): inactive
COc1cc(OC)c2c(c1Cl)O[C@]1(C2=O)C(OCC2CC2)=CC(=O)C[C@H]1C | 60 | 9.4 |  | 1500 | 
COc1cc(OC)c2c(c1Cl)O[C@]1(C2=O)C(OCc2ccccc2)=CC(=O)C[C@H]1C | 260 | 2.1 |  | 1100 | 
COc1cc(OC)c2c(c1Cl)O[C@@]1(C(=O)C=C(Cl)C[C@H]1C)C2=O |  | 1 | inactive |  | inhibition [5]: inactive
COc1cccc(COC2=CC(=O)[C@@]3(Oc4c(Cl)c(OC)cc(OC)c4C3=O)[C@H](C)C2)c1 |  | 25 | inactive |  | inhibition at 50 µM [5]: < 50%
CCOc1cc(OC)c2c(c1Cl)O[C@]1(C2=O)C(OC)=CC(=O)C[C@H]1C | 62 | 36 |  | 1300 | 
COc1cc(OC)c2c(c1Cl)O[C@]1(C2=O)C(OCCc2ccccc2)=CC(=O)C[C@H]1C | 280 | 17 |  |  | inhibition at 50 µM (Trichophyton rubrum [3]): < 50%
COc1cc(OC)c2c(c1Cl)O[C@]1(C2=O)C(OCc2ccc(F)cc2)=CC(=O)C[C@H]1C | 41 | 6.5 |  | 830 | 

Structure (SMILES) | IC50 [1] [nM] | IC50 (MDA-MB-231 [2]) [µM] | inhibition (Trichophyton rubrum [3]) | IC50 (Trichophyton rubrum [4]) [nM] | further results
COc1cccc(COC2=CC(=O)C[C@@H](C)[C@]23Oc2c(Cl)c(OC)cc(OC)c2C3=O)c1 | 140 | 8.1 |  | 960 | 
COc1cc(OC)c2c(c1Cl)O[C@]1(C2=O)C(Cl)=CC(=O)C[C@H]1C |  | 3.2 |  |  | inhibition at 50 µM [5]: < 50%; inhibition at 50 µM (Trichophyton rubrum [3]): < 50%
CCCCCOc1cc(OC)c(Cl)c2c1C(=O)[C@@]1(O2)C(OC)=CC(=O)C[C@H]1C | 170 |  |  |  | inhibition at 50 µM (Trichophyton rubrum [3]): < 50%; inhibition at 50 µM (MDA-MB-231 [6]): < 50%
COc1cc(OC)c2c(c1Cl)O[C@]1(C2=O)C(OCC23CC4CC(CC(C4)C2)C3)=CC(=O)C[C@H]1C |  | 4.7 | inactive |  | inhibition [5]: inactive
COC1=CC(=O)C[C@@H](C)[C@]12Oc1c(Cl)c(OC)cc(O)c1C2=O |  |  | inactive |  | inhibition at 50 µM [5]: < 50%; inhibition (MDA-MB-231 [6]): inactive
COc1cc(OC)c2c(c1Cl)O[C@@]1(C2=O)[C@H](C)C[C@H](O)C[C@@H]1OC | 3000 |  |  |  | inhibition at 50 µM (Trichophyton rubrum [3]): < 50%; inhibition (MDA-MB-231 [6]): inactive
COc1cc(OC)c2c(c1Cl)O[C@]1(C2=O)C(OCc2ccc(CO)cc2)=CC(=O)C[C@H]1C | 1700 | 2.8 |  |  | inhibition at 50 µM (Trichophyton rubrum [3]): < 50%
COc1ccc(COC2=CC(=O)C[C@@H](C)[C@]23Oc2c(Cl)c(OC)cc(OC)c2C3=O)cc1 |  |  | inactive |  | inhibition [5]: inactive; inhibition at 50 µM (MDA-MB-231 [6]): < 50%
COc1cc(OC)c2c(c1Cl)O[C@]1(C2=O)C(OCc2ccccc2)=C(I)C(=O)C[C@H]1C | 1100 |  | inactive |  | inhibition at 50 µM (MDA-MB-231 [6]): < 50%
COC1=CC(=O)C[C@@H](C)[C@]12Oc1c(Cl)c(OC)c([N+](=O)[O-])c(OC)c1C2=O |  |  | inactive |  | inhibition [5]: inactive; inhibition (MDA-MB-231 [6]): inactive
COc1cc(OC)c2c(c1Cl)O[C@]1(C(=O)CC(=O)C[C@@H]1C)C2=O (relative stereo) |  |  | inactive |  | inhibition at 50 µM [5]: < 50%; inhibition (MDA-MB-231 [6]): inactive
COc1cc(OC)c2c(c1Cl)O[C@]1(C2=O)C(OC(C)C)=CC(=O)C[C@H]1C | 110 | 11 |  | 3100 | 
COc1cc(OC)c2c(c1Cl)O[C@]1(C2=O)C(OCc2ccc(C(F)(F)F)cc2)=CC(=O)C[C@H]1C | 150 | 7 |  | 1500 | 
COc1cc(O)c(Cl)c2c1C(=O)[C@@]1(O2)C(=O)C=C(O)C[C@H]1C |  |  | inactive |  | inhibition [5]: inactive; inhibition (MDA-MB-231 [6]): inactive
COc1cc(OC)c2c(c1Cl)O[C@]1(C2=O)C(OC2CCCC2)=CC(=O)C[C@H]1C | 240 | 3.2 |  | 2500 | 
COc1cc(OC)c2c(c1Cl)O[C@]1(C2=O)C(SCc2ccccc2)=CC(=O)C[C@H]1C | 58 | 4.7 |  | 1300 | 
COc1cc(OC)c2c(c1Cl)O[C@]1(C2=O)C(=O)C(C)(C)C(=O)C[C@H]1C |  |  | inactive |  | inhibition [5]: inactive; inhibition (MDA-MB-231 [6]): inactive
CCOC1=CC(=O)C[C@@H](C)[C@]12Oc1c(Cl)c(OC)cc(OC)c1C2=O | 250 | 13 |  | 690 | 
COc1cc(OC)c2c(c1Cl)O[C@]1(C2=O)C(OCc2ccccn2)=CC(=O)C[C@H]1C | 1300 | 32 |  |  | inhibition at 50 µM (Trichophyton rubrum [3]): < 50%
COC1=CC(=O)C[C@@H](C)[C@]12Oc1c(Cl)c(O)cc(OC)c1C2=O |  |  | inactive |  | inhibition [5]: inactive; inhibition at 50 µM (MDA-MB-231 [6]): < 50%
